Legend:
MC38 tumors = experiment: MC38 syngeneic tumor model, XL092 and ICI combination studies; type: in vivo, mice; conditions: XL092 3 mg/kg orally once a day, anti-PD-1 5 mg/kg twice a week for 2 weeks i.p., 35 days
SNU-5 cells = experiment: Cellular proliferation, BrdU incorporation ELISA; type: cell-based; conditions: Homo sapiens, SNU-5, 48 h, read-out: Proliferation IC50
In short: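 SNU-5 seeded at 7,500 cells/well in triplicate in IMDM + 10% FBS + 1% penicillin-streptomycin, overnight at 37°C, 5% CO2. Serial dilutions added for 48 h. BrdU labelling 2 h at 37°C. Plates spun 300 × g, 10 min before medium removal. FixDenat 30 min at RT, anti-BrdU-POD 90 min at RT, washes, chemiluminescent read.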

HUVEC cells = experiment: Cellular proliferation, BrdU incorporation ELISA; type: cell-based; conditions: Homo sapiens, 48 h, read-out: Proliferation IC50
In short: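 HUVEC seeded at 1,500 cells/well in triplicate in VEGF-containing endothelial growth medium, overnight at 37°C, 5% CO2. Serial dilutions added for 48 h. BrdU labelling 2 h at 37°C, FixDenat 30 min at RT, anti-BrdU-POD 90 min at RT, washes, then chemiluminescent substrate read.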

TYRO3 = target: T1, TYRO3 (Homo sapiens, UniProt Q06418); experiment: Inhibition of receptor phosphorylation, ELISA, TYRO3-transfected 293A cells; type: cell-based
T1 sequence (Q06418 41-890): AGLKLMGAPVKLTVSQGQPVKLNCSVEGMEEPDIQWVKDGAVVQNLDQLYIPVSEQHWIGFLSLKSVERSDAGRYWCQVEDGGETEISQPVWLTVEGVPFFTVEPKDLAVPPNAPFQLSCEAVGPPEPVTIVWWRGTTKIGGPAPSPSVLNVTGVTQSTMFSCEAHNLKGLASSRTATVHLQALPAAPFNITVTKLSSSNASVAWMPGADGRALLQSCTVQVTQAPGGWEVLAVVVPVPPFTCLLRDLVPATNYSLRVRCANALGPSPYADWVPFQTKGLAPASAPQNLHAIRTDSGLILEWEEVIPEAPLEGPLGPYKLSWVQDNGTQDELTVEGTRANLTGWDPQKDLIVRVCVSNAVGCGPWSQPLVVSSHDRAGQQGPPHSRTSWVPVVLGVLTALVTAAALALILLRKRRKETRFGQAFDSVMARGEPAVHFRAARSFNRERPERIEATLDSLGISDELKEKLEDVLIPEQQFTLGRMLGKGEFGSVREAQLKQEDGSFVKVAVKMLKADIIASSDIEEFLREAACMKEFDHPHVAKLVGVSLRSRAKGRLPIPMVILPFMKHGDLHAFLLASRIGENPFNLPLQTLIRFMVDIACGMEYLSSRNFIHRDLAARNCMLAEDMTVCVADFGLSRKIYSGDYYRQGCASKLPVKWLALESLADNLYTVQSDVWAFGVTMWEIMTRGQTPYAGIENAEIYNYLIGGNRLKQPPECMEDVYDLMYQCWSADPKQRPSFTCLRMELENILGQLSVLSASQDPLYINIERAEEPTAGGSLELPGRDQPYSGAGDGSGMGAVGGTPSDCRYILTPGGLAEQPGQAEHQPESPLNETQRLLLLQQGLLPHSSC
In short: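 293A cells transfected with TYRO3 were serum-starved 3–24 h, then incubated 1 h in serum-free medium with serially diluted test compound. Receptor phosphorylation quantified by ELISA to derive IC50.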

peripheral leukocytes = experiment: Peripheral immunocytes by flow cytometry in MC38 tumor-bearing mice; type: in vivo; conditions: 7 days, XL092 30 mg/kg
In short: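 Female C57BL/6 mice (5–6 weeks) inoculated s.c. with 1 × 10^6 MC38 cells, randomised at ~200 mm3. […] single-cell suspensions surface-stained with a lineage panel plus fixable viability dye. Medians compared by Mann–Whitney U.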

`CNC(=O)c1cc2c(Oc3ccc(NC(=O)C4(C(=O)Nc5ccc(F)cc5)CC4)cc3)ccnc2cc1OC` [XL092] was tested, and the “TGI compared with vehicle” value (MC38 tumors) was “significant TGI”, the IC50 (SNU-5 cells) was 98.9 nM and the IC50 (HUVEC cells) was 10.4 nM. The IC50 (TYRO3) was 306 ± 1.37 nM, the “peripheral CD4+ T cells relative to vehicle” value (peripheral leukocytes) was “significant increases” and the “peripheral B cells relative to vehicle” value (peripheral leukocytes; antibodies 5 mg/kg) was “significant increases”. For the same compound, the “peripheral myeloid cells relative to vehicle” value (peripheral leukocytes; antibodies 5 mg/kg) was “significant decreases”.
